The list is not random: actives were taken first. Their share in the collection is about 1.8%.
Jurkat NFkB inh = inhibitors of the PMA/ionomycin-induced NF-kB reporter in Jurkat cells; PMA/ionomycin-induced NF-kB luciferase reporter, luminescence; inhibition, % at 4 µM; 0.53% of 330,000 active; AID 435003; in the data active means inhibition above about 50%
Gli-Sufu antag = Gli-Sufu pathway antagonism. Sufu-KO-LIGHT fibroblasts, Gli luciferase reporter luminescence. inhibition, % at 5 µM. 0.74% of 340,000 active. AID 588413;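 active means inhibition above about 55%, limit read from the data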;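 further: 0% = DMSO-treated cells and 100% = wells with medium but no cells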
697 NFkB inh = inhibitors of the PMA/ionomycin-induced NF-kB reporter in 697 B cells; 697 B-cell NF-kB luciferase reporter, 16 h; inhibition, % at 4 µM; 0.33% of 330,000 active; AID 435022; in the data active means inhibition above about 35%
NR2E3 ag-1 = activates human NR2E3 receptor. Q9Y5X4. AID 602229. 0.35% of 360,000 active. inhibition of corepressor binding, % at 3.98 µM. CHO-S Gal4-NCOR/VP16-NR2E3 two-hybrid, luciferase;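 active means inhibition above the mean of all tested compounds plus 3 SD, cut at about 70% in these data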;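 further: 0% = DMSO with NR2E3 transfected cells and 100% = cells lacking NR2E3 construct; higher means lower luciferase signal from less NR2E3 corepressor binding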
Target sequence (Q9Y5X4 whole entry, looked up, the tested form may be a part): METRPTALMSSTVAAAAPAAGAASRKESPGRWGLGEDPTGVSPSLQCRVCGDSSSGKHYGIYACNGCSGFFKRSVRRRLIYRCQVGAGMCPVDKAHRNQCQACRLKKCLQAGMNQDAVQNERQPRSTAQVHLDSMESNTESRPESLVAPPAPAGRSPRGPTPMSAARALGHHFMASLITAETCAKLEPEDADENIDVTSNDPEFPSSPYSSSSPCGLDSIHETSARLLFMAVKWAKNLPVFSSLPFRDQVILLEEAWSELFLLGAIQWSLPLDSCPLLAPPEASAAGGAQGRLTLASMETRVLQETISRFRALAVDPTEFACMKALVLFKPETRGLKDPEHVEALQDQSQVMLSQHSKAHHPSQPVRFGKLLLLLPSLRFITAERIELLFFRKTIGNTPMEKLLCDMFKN
NR2E3 ag-2 = activates human photoreceptor nuclear receptor NR2E3. Q9Y5X4. GST-NR2E3/biotin-RetCOR TR-FRET, 1536-well. inhibition of corepressor binding, % at 4.78 µM. 0.12% of 320,000 active. AID 2300;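 active means percent inhibition above the cutoff of mean plus 3 SD of all tested compounds, set per screening campaign, cut at about 20% in these data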;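 further: 0% = DMSO wells and 100% = biotin wells as full block of FRET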
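System: GST-tagged NR2E3 plus biotinylated RetCOR corepressor; Amount: 1.35 nM GST-tagged NR2E3 final; Dosing: single nominal compound dose of 4.8 µM; Schedule: 5 h incubation at 4 °C; Technique: TR-FRET with europium anti-GST and streptavidin-D2, 340 nm excitation; Controls: biotin wells as high control, 0.6% DMSO wells as low control.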
GalR3 antagonist = antagonists of human GalR3; O60755; 0.44% of 360,000 active; HEK293 GalR3-CNG cAMP membrane potential fluorescence; galR3 body fused to GalR1 C-terminus; inhibition, % at 3 µM;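 active means inhibition above the screen-wide average plus 3 SD, cut at about 13% in these data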;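 further: forskolin and galanin both at EC90 stimulate the cells; cAMP rise reported by CNG channel membrane potential dye signal; 0% = forskolin plus galanin with DMSO and 100% = forskolin alone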
Jurkat NFkB conf = lowers PMA/ionomycin-induced NF-kB signal in Jurkat cells | AID 435020 | shares compounds with Jurkat NFkB inh | inhibition, % at 4 µM | Jurkat NF-kB luciferase, 16 h | 27% of 2,700 active;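 active means inhibition reaching about 45% at 4 µM in either replicate, limit read from the data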;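 further: plate controls were PMA/ionomycin stimulated DMSO wells for no effect and unstimulated DMSO wells for full effect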
697 NFkB conf = inhibitors of the PMA/ionomycin-induced NF-kB reporter in 697 B cells, retest. 697 B-cell NF-kB luciferase, 16 h. shares compounds with 697 NFkB inh. inhibition, % at 4 µM. 35% of 2,000 active. AID 449746; in the data active means inhibition mostly above about 28%, no sharp cut-off; inactive means mostly below about 22%
NR2E3 ag confirm = confirmation of human NR2E3 agonists; shares compounds with NR2E3 ag-1; inhibition, % at 3.98 µM; 51% of 2,300 active; CHO-S mammalian two-hybrid NR2E3-NCOR, luciferase luminescence; AID 624378;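 active means average inhibition above a cutoff equal to the mean inhibition of all tested compounds plus one SD, cut at about 70% in these data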;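 further: 0% = DMSO in NR2E3 cells and 100% = DMSO in cells lacking NR2E3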
GAL4-VP16 luc = GAL4-VP16 reporter inhibition in NR2E3 agonist counterscreen | shares compounds with NR2E3 ag-1 | CHO-S GAL4-VP16 luciferase reporter, luminescence | inhibition, % at 3.98 µM | 29% of 2,300 active | AID 624379;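 active means mean inhibition above a cutoff equal to the average over all tested compounds plus one standard deviation, cut at about 70% in these data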;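 further: luciferase from a UAS reporter driven by GAL4-VP16 transactivation; 0% = DMSO with VP16-transfected cells and 100% = DMSO with cells lacking VP16; higher means less reporter light so more repression of VP16 activity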
GalR3 conf = GalR3 (human) antagonism, confirmation; shares compounds with GalR3 antagonist; HEK293 GalR3 CNG cAMP biosensor, membrane potential fluorescence; galR3 fused to GalR1 carboxy tail; challenged with forskolin and galanin at EC90; inhibition, % at 3 µM; 59% of 1,600 active;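 active means inhibition above the primary screen's cutoff, the mean inhibition of all screened compounds plus 3 SD, cut at about 13% in these data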;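 further: 0% = forskolin plus galanin and 100% = forskolin alone with DMSO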
HEK-CNG parental = parental cell agonism counter-screen for GalR3 antagonists | 10% of 1,600 active | activation, % at 3 µM | shares compounds with GalR3 antagonist | HEK293-CNG parental cells, cAMP membrane potential fluorescence; normalised: DMSO wells 0%, forskolin wells 100%; in the data active means activation above about 1.3%
The depositor's hits bear a star; · = no result given.

SMILES | Jurkat NFkB inh | Gli-Sufu antag | 697 NFkB inh | NR2E3 ag-1 | NR2E3 ag-2 | GalR3 antagonist | 697 NFkB conf | others
CC(C)(C)c1cc(C=C(C#N)C#N)cc(C(C)(C)C)c1O | 55* | 88* | -290 | 92* | 0 | 27* | -106 | Jurkat NFkB conf=73*;NR2E3 ag confirm=86*;GAL4-VP16 luc=89*;GalR3 conf=18*;HEK-CNG parental=15*
CNC(=O)c1cccn(Cc2ccc(C(F)(F)F)cc2)c1=O | 6 | 42 | 50* | 20 | 2 | -3 | 61*
CCOC(=O)c1ccc(-[n+]2c(-c3ccccc3)cc(-c3ccccc3)cc2-c2ccccc2)cc1 | 26 | 47 | -36 | · | -1 | · | ·
CCOc1ccc(-c2c(C)n(-c3ccc(OCC)cc3)c3[n+]2CCCCC3)cc1 | 100* | 88* | 48* | 64 | 1 | 19* | 60* | Jurkat NFkB conf=79*;NR2E3 ag confirm=97*;GAL4-VP16 luc=60
C/C=C(\C)C(=O)OC1C(C)=C2C(C1OC(=O)CCCCC)C(C)(OC(C)=O)CC(OC(=O)CCC)C1(O)C2OC(=O)C1(C)O (configuration not stated) | 12 | · | -262 | · | -1 | · | -296
c1ccc(CCN2CCC3CCNC3C2)cc1 (configuration not stated) | · | · | · | · | · | -7 | ·
COC1=CC(=O)[C@]2(C=C1OC)OC[C@@H]1Oc3c(ccc4c3C=CC(C)(C)O4)C(=O)[C@@H]12 | 52* | 85* | 78* | · | · | 41* | 87* | Jurkat NFkB conf=74*;GalR3 conf=98*;HEK-CNG parental=0
COc1cccc(C(=O)NCCN2CCC3(CC2)C(=O)NCN3c2ccccc2)c1 | · | · | · | · | · | -8 | ·
COc1ccc(C(O)(c2ccccc2)c2ccncc2)cc1 (configuration not stated) | · | -19 | · | 0 | · | 2 | ·
CCCCOC(=O)COc1cc(C)cc2oc(=O)c3c(c12)CCC3 | -2 | 3 | -8 | -11 | 2 | -4 | ·
Cn1c(=O)cc(OCC(=O)N2CCC3(CC2)OCCO3)c2ccccc21 | 15 | 9 | 42* | 1 | -1 | -2 | 40*
O=C1c2ccccc2-n2nnnc2C2c3ccccc3-n3nncc3CN12 (configuration not stated) | · | · | · | 5 | · | -5 | ·
Cn1cnc([N+](=O)[O-])c1Sc1ccc([N+](=O)[O-])cc1 | 20 | 10 | 36* | -1 | -4 | 8 | 43*
C=CCOC(=O)COc1cc(C)cc2oc(=O)c3c(c12)CCC3 | 13 | -2 | 40* | -17 | -2 | -6 | 32*
Nc1ccc(CCN2CCN(c3cccc(C(F)(F)F)c3)CC2)cc1 | 60* | 1 | -11 | -26 | 2 | · | · | Jurkat NFkB conf=13
C[C@H]1O[C@@H](O[C@H]2[C@@H](O)C[C@H](O[C@H]3[C@@H](O)C[C@H](O[C@H]4CC[C@@]5(C)[C@H](CC[C@@H]6[C@@H]5CC[C@]5(C)[C@@H](C7=CC(=O)OC7)CC[C@]65O)C4)O[C@@H]3C)O[C@@H]2C)C[C@H](O)[C@@H]1O | · | 7 | · | · | · | · | ·
O=C(NCCN1CCC2(CC1)C(=O)NCN2c1ccccc1)c1ccc(F)c(F)c1 | · | · | · | · | · | -10 | ·
COc1ccc(C2=NCc3nnc(C)n3-c3ccc(Cl)cc32)cc1Cl | -31 | 32 | 45* | -3 | 0 | 5 | 35*
COc1ccccc1C1=NCc2nnc(C)n2-c2ccc(Cl)cc21 | -4 | 7 | -3 | 3 | -1 | -3 | ·
Nc1ccc(CCN2CCCC2)cc1 | -4 | 5 | 0 | -14 | 3 | -10 | ·
